# From PubChem BioAssay
# Autophagy mod: modulators of autophagy. MEF GFP-LC3 puncta imaging; test concentration mostly 10 µM. calls only at 10 µM (by protocol). hit rate 0.98% among 190,000;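 active = percentage of spot-positive cells more than 3 SD above its plate mean, without a fluorescence outlier flag or 80% toxicity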
# Dynein transport: blocks dynein driven cargo transport along microtubules | AID 1381 | z-score, hits read low | hit rate 0.47% among 220,000 | 3617.4 mouse cells, GR-EGFP nuclear translocation imaging; test concentration mostly 20 µM; stimulated with dexamethasone, 1 µM; active compounds read low;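 active = plate z-score of nuclear minus cytoplasmic receptor signal below a set negative limit, without overly bright fluorescence or cell loss, cut at about -3.5 in these data, passing the limit was not always enough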;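 note: z-score of nuclear minus cytoplasmic ring GR-EGFP intensity difference per well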
#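 Also added: dexamethasone, 1.0 µM final. Medium: tet-free, stripped-serum medium. Detection: fixed, Hoechst-stained cells imaged at 10x for EGFP. Read-out: nuclear-to-cytoplasmic GR-EGFP distribution per well. Times: induction 48 h, compound 1 h, agonist 30 min.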
# b-catenin transl: alters nuclear translocation of beta-catenin in HeLa cells; immunofluorescence imaging; nuclear translocation activity, % at 5 µM; hit rate 0.3% among 190,000; AID 1665;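 active = nuclear translocation activity above 50% at 5 µM, with a well cell count of 50 or more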;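 note: per-cell ratio of nuclear to cytoplasmic median beta-catenin stain intensity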
#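 Test system: human HeLa cells, native beta-catenin. Compound dosing: 5 µM primary single dose, 0.1% DMSO, 0.02–20 µM confirmation series. Incubation: compound exposure 24 h at 37°C. Detection: beta-catenin immunostaining with DAPI counterstain, 20x imaging, 6 fields/well. Read-out basis: Nuclear/cytoplasmic beta-catenin signal ratio, % activation.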
# Lmaj promast: inhibitors of Leishmania major promastigote growth | Leishmania major promastigotes, resazurin fluorescence viability | inhibition, % at 10 µM | hit rate 9% among 200,000; in the data active = inhibition above about 50%;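 note: promastigotes grown with compound for 44 hours at 28 °C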
# CHOP inh: CHOP inhibition in unfolded protein response | hit rate 3.8% among 220,000 | CHO-K1 CHOP-promoter luciferase, tunicamycin-induced, 15-18 h | inhibition, % at 10 µM;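 active = compounds that reduced the stress-induced luciferase reporter signal by more than about 70% of percent inhibition, limit read from the data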
# MT stabilizer: stabilizes microtubules in HeLa cells | HeLa tubulin immunostaining HCS, 24 h; share of cells brighter than vehicle mean+2SD | % tubulin-high responders, % at 10 µM | hit rate 0.83% among 200,000;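 active = plate Z-score above 3 for both tubulin-high and condensed-nucleus cell shares, with cell loss under 80%, at 10 µM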;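 note: anti alpha tubulin signal scored within the nucleus-defined area of each cell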
# Numbers stand for hits; 0 = inactive; - = no result shown; + = active, no number. In the library only some 12% were active in any assay of this set; here they are far more common.
SMILES,Autophagy mod,Dynein transport,b-catenin transl,Lmaj promast,CHOP inh,MT stabilizer
CC(C)(C)c1ccc(NC(=O)Nc2ccc3ccccc3n2)cc1,-,0,0,-,85,-
O=[N+]([O-])c1cc(/C=N/OCc2c(Cl)cccc2Cl)ccc1N1CCOCC1,0,0,0,0,0,0
CN(C)S(=O)(=O)c1cccc(NC(=O)COc2nc3ccccc3nc2N2CCOCC2)c1,0,0,0,56,0,0
Cc1cc(NC(=O)CC2CCCC2)n(-c2nc3ccccc3[nH]2)n1,0,0,0,0,85.0,0
CCN(CC)S(=O)(=O)c1cccc(NC(=O)/C=C/c2cccc([N+](=O)[O-])c2)c1,0,0,0,99,0,0
CCC(=O)Nc1ccc(NC(=S)NC(=O)c2cc3ccccc3o2)cc1,0,0,0,0,0,0
CC(Cc1ccsc1)NC(=O)CCc1nnc(COc2ccccc2)o1 (centres undefined),0,0,0,0,0,0
Cc1ccccc1Cn1cc(NC(=O)c2noc3c2CC(C(C)(C)C)CC3)cn1 (centres undefined),0,0,0,0,85.6,0
CN(C)/C=N/c1c(C#N)nnn1Cc1ccccc1,0,0,0,0,0,0
Cc1cc(C)cc(NC(=O)CSc2nnc(-c3ccccc3)n2N)c1,0,0,0,0,0,0
COc1ccc(S(=O)(=O)N(CC(=O)Nc2ccc(S(=O)(=O)N3CCOCC3)cc2)Cc2ccc(F)cc2)cc1,0,0,0,97.4,0,0
CCOC(=O)c1oc2ccc(S(=O)(=O)n3nc(-c4ccc(OC)cc4)cc3N)cc2c1C,0,0,0,0,0,13.2
C/C(=N\NC(=O)c1nonc1N)c1cccs1,0,0,0,0,0,0
Cc1nn(-c2ccccc2)c(N)c1C(c1ccc(C(C)C)cc1)c1c(C)nn(-c2ccccc2)c1N,0,0,0,0,85,0
Cn1cc(/C=N/n2cnc3scc(-c4ccc(Cl)cc4)c3c2=O)c2ccccc21,0,0,187,59,-,0
Clc1ccc(-c2ccc(CNCC3CCCO3)o2)cc1 (centres undefined),-,0,0,-,0,-
CN(C)c1ccc(/C=N/NC(=O)c2nonc2N)cc1[N+](=O)[O-],0,0,0,0,0,0
NC(C(=O)O)C(c1ccccc1)C(F)F (centres undefined),-,0,0,-,0,-
COc1ccc(N2CCN(c3ncnc4c3[nH]c3ccccc34)CC2)cc1,0,0,0,0,0,0
COC(=O)c1c(-c2cccs2)csc1NC(=O)CN1CCOCC1,0,0,0,0,74,0
Cc1ccc(C(=O)OCC(=O)N2CCc3ccccc32)cc1,0,0,0,0,0,0
CCN(Cc1ccncc1)Cc1cn(C)nc1-c1ccc(Oc2ccccc2)cc1,0,0,0,96.3,0,0
COc1ccc(-n2cc(-c3ccc(C)cc3)[n+]3c2SCC3)cc1,0,0,0,100.4,0,0
CC1CCN(CCOc2ccccc2-c2ccccc2)CC1,0,0,0,0,0,0
CSc1nc(N(C)NC(=O)c2ccc(F)cc2)c2ccccc2n1,0,0,0,0,0,33.2
SMILES,Autophagy mod,Dynein transport,b-catenin transl,Lmaj promast,CHOP inh,MT stabilizer
COc1ccc(N2CCN(C(CNS(=O)(=O)c3cccs3)c3cccnc3)CC2)cc1 (centres undefined),0,0,-,97.8,0,0
Cc1nn(CC2CC2)c(=O)n1-c1ccccc1,0,0,0,0,0,0
CCCn1c(NC(=S)Nc2ccccc2)nc2ccccc21,0,0,0,0,0,0
COc1ccc(CC2(CO)CCN(Cc3cnn(-c4ccccc4)c3)CC2)cc1,0,0,0,86.8,0,0
c1cncc(-c2nc(NCCCN3CCOCC3)c3c4c(sc3n2)CCC4)c1,+,0,0,68,0,0
CCc1cc2cc(C)cc(C)c2nc1Cl,0,0,0,0,0,0
COC(=O)C1=C(C)N(c2cc(C)cc(C)c2)/C(=C/c2ccc(O)cc2)C1=O,0,0,0,99,0,0
CCOCCCN1C(=O)C(O)=C(C(C)=O)C1c1cccs1 (centres undefined),0,0,-,0,0,0
CC(NC(=O)c1ccccc1)c1ccc(Br)cc1 (centres undefined),0,0,0,55.2,0,0
CN1CCc2c(C#N)c(N3CCCCC3)nc(NCc3ccccc3)c2C1,0,0,0,78,84,0
CCCCn1nc(C(=O)Nc2cc(S(=O)(=O)N(C)C)ccc2C)c2ccccc2c1=O,-,0,0,-,0,-
c1cnc(NC2CCCCCC2)nc1,0,0,0,0,0,0
CCOC(=O)C1CCN(C(=S)NC2CC3C=CC2C3)CC1 (centres undefined),-,0,0,-,0,-
COc1ccc(N2C(=O)CC(NCc3ccc(F)cc3)C2=O)cc1 (centres undefined),+,0,0,0,0,0
CC(C)(C)SCCNC(=O)Nc1ccccc1,0,0,0,54,0,0
CCCCN(CCCC)/C(N)=N/c1nc(C)cc(C)n1,0,0,0,0,0,0
Cc1ncc([N+](=O)[O-])n1CCOC(=O)c1ccccc1,0,0,0,0,0,0
Cc1cc2oc(=O)cc(CN3CCN(S(=O)(=O)c4cccs4)CC3)c2cc1C,0,0,0,81,0,0
O=C(NC1CCN(C(=O)N2c3ccccc3Sc3ccccc32)CC1)c1ccco1,+,0,0,0,0,13.3
CC(C)(C)c1ccc(NNC(=O)C2CCC2)cc1,-,0,0,-,0,-
Fc1ccc(/C=C\c2nccc3c2[nH]c2ccccc23)cc1,0,0,0,0,90,0
Cc1ccc(SCCNC(=S)Nc2cc(C)cc(C)c2)cc1,0,0,-,65.2,0,0
COc1ccc(N(C)S(=O)(=O)c2cccc(C(=O)Nc3ccc4c(c3)OCCO4)c2)cc1,0,0,0,0,0,0
CCCNC(=O)c1ccc(CN2CCc3ccccc3C2)cc1,0,0,0,56,0,0
O=P(Cc1cc(Br)cc(Br)c1OCCO)(c1ccccc1)c1ccccc1,-,0,0,-,0,-
SMILES,Autophagy mod,Dynein transport,b-catenin transl,Lmaj promast,CHOP inh,MT stabilizer
CCc1ccc(N2C(=O)c3sc4nnc(-c5ccccc5)c(=O)n4c3C2=O)cc1,0,0,0,0,71,0
O=C(NC1CCCCC1)C(c1ccc(Cl)cc1)N(C(=O)c1ccccn1)c1cccnc1 (centres undefined),0,0,0,0,0,0
COc1ccccc1OCCSc1nnc(C)n1-c1ccccc1,0,0,-,73,0,0
N#Cc1c(-c2cccs2)cc(-c2cccnc2)nc1N,0,0,0,53,0,0
CCC(=O)c1ccc(N2CCN(C(=O)c3ccccc3F)CC2)c(F)c1,0,0,0,0,0,0
COc1ccc(-c2csc(NC(=O)c3ccc(OCC(=O)N4CCOCC4)c(OC)c3)n2)cc1OC,0,0,-,71,0,0
CC(C)c1ccccc1NC(=O)COC(=O)c1ccc(Cl)c(S(=O)(=O)N2CCCCCC2)c1,0,0,0,60,0,0
OCCCNC(=S)Nc1ccc(Br)cc1Cl,-,0,0,-,0,-
